Calls of active or inactive are those of the source. The rule behind the calls is not given here.
Assays:
Cricetinae gen. sp. [1] = assay: Compound at an intratracheal dose of […] was tested in vivo in hamster for the inhibition of elastase-induced lung hemorrhage by acute hemorrhagic assay; Not statistically significant; type: functional, organism-based; details: Cricetulus griseus
How it was run: (§1)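 Hamster acute hemorrhagic assay: test agent given intratracheally at 100 nmol/animal 30 min before intratracheal instillation of 50 μg HLE. Read-out is percent inhibition of elastase-induced lung hemorrhage versus controls. Significance is by Student's t test, P < 0.05; NS means not significant at that dose.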

Cricetinae gen. sp. [2] = assay: Compound at an oral dose of 2.5 mg/Kg was tested in vivo in hamster for the inhibition of elastase-induced lung hemorrhage by acute hemorrhagic assay; Not statistically significant; type: functional, organism-based; details: Cricetulus griseus
Cricetinae gen. sp. [3] = assay: Compound at an intratracheal dose of 100 nM was tested in vivo in hamster for the inhibition of elastase-induced lung hemorrhage by acute hemorrhagic assay; type: functional, Cricetulus griseus; how it was run: as §1
Neutrophil elastase = target: T1, Neutrophil elastase (Homo sapiens, UniProt P08246); assay: In vitro inhibition constant (Ki) against human leukocyte elastase (HLE-catalyzed hydrolysis of MeO-Suc-Ala-Ala-Pro-Ala-pNA)
T1 sequence (P08246 whole entry): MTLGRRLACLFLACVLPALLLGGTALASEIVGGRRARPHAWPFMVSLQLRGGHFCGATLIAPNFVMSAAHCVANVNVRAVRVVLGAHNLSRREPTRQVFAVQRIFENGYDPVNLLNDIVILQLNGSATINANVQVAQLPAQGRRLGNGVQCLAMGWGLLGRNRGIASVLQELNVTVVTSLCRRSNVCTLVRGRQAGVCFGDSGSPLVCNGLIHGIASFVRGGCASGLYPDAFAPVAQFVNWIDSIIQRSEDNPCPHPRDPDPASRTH

Cricetinae gen. sp. [4] = assay: Compound at an oral dose of 5 mg/Kg was tested in vivo in hamster for the inhibition of elastase-induced lung hemorrhage by acute hemorrhagic assay; Not statistically significant; type: functional, organism-based; details: Cricetulus griseus

| Ki (Neutrophil elastase) [nM] | Compound | inhibition (Cricetinae gen. sp. [1]) | inhibition (Cricetinae gen. sp. [2]) | Inhibition (Cricetinae gen. sp. [3]) [%] | inhibition (Cricetinae gen. sp. [4]) |
| --- | --- | --- | --- | --- | --- |
| 18 | Cc1ccccc1S(=O)(=O)NC(=O)c1ccc(S(=O)(=O)Nc2ccc(-c3ccccc3)n(CC(=O)NC(C(=O)C(F)(F)F)C(C)C)c2=O)cc1 (stereo unspecified) |  | inactive | 97 |  |
| 8 | COc1ccc(S(=O)(=O)N[C@H](C(=O)N2CCC[C@H]2C(=O)NC(C(=O)C(F)(F)F)C(C)C)C(C)C)cc1 (stereo partly specified) |  |  |  |  |
| 9.4 | CC(C)C(NC(=O)Cn1c(-c2ccccc2)ccc(NS(=O)(=O)c2ccc(C(=O)NS(=O)(=O)c3ccc(Cl)cc3)cc2)c1=O)C(=O)C(F)(F)F (stereo unspecified) |  | inactive | 96 |  |

More lines, now with the values behind:

| Compound | Ki (Neutrophil elastase) [nM] | inhibition (Cricetinae gen. sp. [1]) | inhibition (Cricetinae gen. sp. [2]) | Inhibition (Cricetinae gen. sp. [3]) [%] | inhibition (Cricetinae gen. sp. [4]) |
| --- | --- | --- | --- | --- | --- |
| CC(C)C(NC(=O)Cn1c(-c2ccccc2)ccc(NC=O)c1=O)C(=O)C(F)(F)F (stereo unspecified) |  | inactive |  |  |  |
| CC(=O)Nc1ccc(S(=O)(=O)Nc2ccc(-c3ccccc3)n(CC(=O)NC(C(=O)C(F)(F)F)C(C)C)c2=O)cc1 (stereo unspecified) |  |  |  | 95 |  |
| CC(C)C(NC(=O)Cn1c(-c2ccccc2)ccc(NS(=O)(=O)c2ccccc2)c1=O)C(=O)C(F)(F)F (stereo unspecified) |  | inactive |  |  | inactive |
